Laboratory results: ChEMBL document CHEMBL1122328, “Hypolipidemic activity of phthalimide derivatives. 2. N-phenylphthalimide and derivatives” (1983)

Assays:
Rattus norvegicus [1] = assay: Effect on low density cholesterol Holtzman rats after 14 days administration; type: functional
Method in brief: (§1)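 Holtzman male rats (~400 g) given drug at 20 (mg/kg)/day for 14 days; on day 14 blood taken from the abdominal aorta and serum separated by centrifugation at 3500 rpm; lipid and protein content of the lipoprotein fractions measured.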

Rattus norvegicus [2] = assay: Effect on Serum cholesterol levels on Holtzman rats at a dose of 10 (mg/kg)/day after 16 days; type: functional
Method in brief: (§2)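 Holtzman male rats (~200 g) dosed orally by intubation needle daily for 16 days, drug suspended in 1% carboxymethylcellulose; n = 6; vehicle control. Tail-vein serum cholesterol on days 9 and 16 by modified Liebermann–Burchard reaction; day-14 serum triglyceride by commercial kit; % control.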

Mus musculus [3] = assay: In vitro effect on CF1 male mouse on HMGCoA reductase after 16 days at a dose of 60 (mg/kg)/day; type: functional
Method in brief: (§3)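 In vivo enzyme study. CF₁ male mice were dosed ip for 16 days in 1% CMC, and liver was homogenised to 10% in 0.25 M sucrose with 0.001 M EDTA. Enzymes assayed: acetyl-CoA synthetase as hydroxamate at 540 nm after 30 min at 37 °C; HMG CoA reductase with [1-¹⁴C]acetate in 9000g supernatant for 60 min at 37 °C; fatty acid synthetase with [2-¹⁴C]malonyl-CoA; acyltransferase with [³H]glycerol 3-phosphate and microsomes for 10 min; phosphatidate phosphohydrolase as released phosphate at 820 nm after 30 min. N = 6; reported as % control.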

Rattus norvegicus [4] = assay: Effect on low density Protein Holtzman rats after 14 days administration; type: functional; method in brief: as §1
Mus musculus [5] = assay: Effect on triglycerides from CF1 male mice after 16 days at a dose of 40 (mg/kg/day); type: functional
Method in brief: (§4)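 Dosing was ip in CF₁ male mice (~25 g) for 16 days, with compound suspended in 1% carboxymethylcellulose. Liver was then taken and homogenised to 10% in 0.25 M sucrose with 0.001 M EDTA. Lipid was extracted from a 2 mL aliquot by the Folch and Bligh–Dyer methods and total mg of lipid was weighed. Cholesterol (Liebermann–Burchard), triglycerides (kit), neutral lipids and phospholipids were then measured; N = 6; reported as % of vehicle control.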

Mus musculus [6] = assay: In vitro effect on CF1 male mouse on acyltransferase after 16 days at a dose of 10 (mg/kg)/day; type: functional; method in brief: as §3
Mus musculus [7] = assay: In vivo effect on CF1 male mouse on Lipid content after 16 days at a dose of 20 (mg/kg)/day
Mus musculus [8] = species on record: Mus musculus; assay: In vitro effect on CF1 male mouse on Fatty acid synthetase; type: functional
Mus musculus [9] = assay: Effect on cholesterol from CF1 male mice after 16 days at a dose of 60 (mg/kg/day); type: functional
Method in brief: (§5)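 CF1 male mice dosed ip for 16 days at 10–60 (mg/kg)/day; liver taken and 10% homogenate made in 0.25 M sucrose + 0.001 M EDTA; aliquot extracted by Folch and Bligh–Dyer methods, mg lipid weighed, cholesterol measured by Liebermann–Burchard method; n = 6; % of 1% CMC control.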

Rattus norvegicus [10] = assay: Effect on high density Triglycerides Holtzman rats after 14 days administration; type: functional; method in brief: as §1
Mus musculus [11] = species on record: Mus musculus; assay: In vitro effect on CF1 male mouse on Citrate lyase; type: functional
Method in brief: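 In vitro test on 10% CF₁ male mouse liver homogenate (0.25 M sucrose, 0.001 M EDTA) with 2.5 μmol test drug. Assays: acetyl-CoA synthetase and citrate lyase as hydroxamate at 540 nm, 30 min, 37 °C; citrate exchange from [¹⁴C]citrate-loaded mitochondria after 10 min with drug; side-chain oxidation by ¹⁴CO₂ from [26-¹⁴C]cholesterol, 18 h, 37 °C; acetyl-CoA carboxylase by [¹⁴C]bicarbonate fixation after 30 min polymerization then 30 min at 37 °C.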

Rattus norvegicus [12] = assay: Effect on Serum cholesterol levels on Holtzman rats at a dose of 20 (mg/kg)/day after 9 days; type: functional; method in brief: as §2
Mus musculus [13] = species on record: Mus musculus; assay: Effect on Serum triglceride levels on Hyperlipidemic induced mice After 2-week diet; type: functional
Method in brief: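 Mice fed atherogenic diet for 2 weeks to raise serum lipids, then given drug at 20 (mg/kg)/day ip for a further 2 weeks; serum cholesterol and triglyceride measured after the diet and after 14 days dosing; n = 6; compared with 1% CMC and diet-only controls; % control.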

Mus musculus [14] = assay: Effect on cholesterol from CF1 male mice after 16 days at a dose of 10 (mg/kg/day); type: functional; method in brief: as §5
Rattus norvegicus [15] = assay: Effect on low density Phospholipids Holtzman rats after 14 days administration; type: functional; method in brief: as §1
Rattus norvegicus [16] = assay: Effect on very low density cholesterol Holtzman rats after 14 days administration; type: functional
Method in brief: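 Holtzman male rats (~400 g) received drug at 20 (mg/kg)/day for 14 days. On day 14, blood was collected from the abdominal aorta and serum was separated by centrifugation at 3500 rpm. Lipid content of the lipoprotein fractions was then determined.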

Mus musculus [17] = assay: In vitro effect on CF1 male mouse on Fatty acid synthetase after 16 days at a dose of 20 (mg/kg)/day; type: functional; method in brief: as §3
Mus musculus [18] = assay: Effect on phospholipids from CF1 male mice after 16 days at a dose of 10 (mg/kg/day); type: functional; method in brief: as §4
Rattus norvegicus [19] = assay: Effect on low density Triglycerides Holtzman rats after 14 days administration; type: functional; method in brief: as §1

## CC(=O)c1ccccc1N1C(=O)c2ccccc2C1=O
Rattus norvegicus [1]
  Control: 57%
Rattus norvegicus [2]
  Control: 54%
Mus musculus [3]
  Control: 94%
Rattus norvegicus [4]
  Control: 95%
Mus musculus [5]
  Control: 91%
Mus musculus [6]
  Control: 35%
Mus musculus [7]
  Control: 85%
Mus musculus [8]
  Control: 107%
Mus musculus [9]
  Control: 82%
Rattus norvegicus [10]
  Control: 63%
Mus musculus [11]
  Control: 62%
Rattus norvegicus [12]
  Control: 76%
Mus musculus [13]
  Control: 131%
Mus musculus [14]
  Control: 73%
Rattus norvegicus [15]
  Control: 87%
Rattus norvegicus [16]
  Control: 85%
Mus musculus [17]
  Control: 97%
Mus musculus [18]
  Control: 90%
Rattus norvegicus [19]
  Control: 52%
